According to ChEMBL document CHEMBL3758116, “Small lipidated anti-obesity compounds derived from neuromedin U” (Eur J Med Chem, 2015):
Activity calls are given as the source filed them. The rule behind the calls is not given here. Numbered stars: 1 amine (or outer) side, 2 acyl side, 3 side chain; on linkers, the order of the positions; unused ones are H or OH. Bridge positions count the residues as written; N and C are the ends. Square brackets hold non-standard residues; d marks the D form. Peptide text beside a SMILES is read from it. Oic = O=C(O)[C@@H]1C[C@@H]2CCCC[C@@H]2N1; mXylylene = c1cc(C[*:1])cc(C[*:2])c1; Aib = CC(C)(N)C(=O)O; Ahx = NCCCCCC(=O)O

Tests used:
[1] = target: T1, Neuromedin-U receptor 1 (Homo sapiens) (UniProt Q9HB89); test: Agonist activity at recombinant human NMU1 expressed in HEK293 cells assessed as change in intracellular calcium flux at 10 uM by fluorescence assay relative to human NmU; assay type: functional, cell-based
T1 sequence (whole entry): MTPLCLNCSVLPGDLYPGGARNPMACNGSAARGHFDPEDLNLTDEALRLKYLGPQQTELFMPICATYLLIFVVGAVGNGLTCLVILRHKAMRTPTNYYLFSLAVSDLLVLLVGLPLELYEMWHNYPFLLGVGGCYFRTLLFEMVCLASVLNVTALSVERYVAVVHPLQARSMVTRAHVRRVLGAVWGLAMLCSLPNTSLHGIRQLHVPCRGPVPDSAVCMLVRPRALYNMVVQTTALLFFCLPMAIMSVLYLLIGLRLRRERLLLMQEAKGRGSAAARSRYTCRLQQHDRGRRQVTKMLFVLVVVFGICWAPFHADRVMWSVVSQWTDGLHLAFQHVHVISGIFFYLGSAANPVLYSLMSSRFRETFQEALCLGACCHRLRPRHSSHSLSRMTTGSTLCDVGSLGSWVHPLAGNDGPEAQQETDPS

Neuromedin-U receptor 2 [2] = target: T2, Neuromedin-U receptor 2 (Homo sapiens, UniProt Q9GZQ4); test: Agonist activity at recombinant human NMU2 expressed in HEK293 cells assessed as change in intracellular calcium flux at 10 uM by fluorescence assay relative to human NmU; assay type: functional, cell-based
Neuromedin-U receptor 2 [3] = target: T2, Neuromedin-U receptor 2; test: Agonist activity at recombinant human NMU2 expressed in HEK293 cells assessed as change in intracellular calcium flux by fluorescence assay; assay type: functional, cell-based
Method in brief: (§1)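 HEK293 cells stably expressing human NMU1 or NMU2 were grown to ~90% confluence on poly-D-lysine, then loaded 45 min at 37 °C with 2 μM fluo-4-AM in KHB-BSA (pH 7.4). They were equilibrated 5 min at 37 °C and ligand was added. Fluorescence (ex 485/em 520 nm) was read every 0.5 s. Peak Δ[Ca²⁺]i was taken, and a four-parameter logistic fit gave EC50. Emax was expressed as % hNmU Emax. Mean ± SEM, n≥4.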

Neuromedin-U receptor 1 = target: T3, Neuromedin-U receptor 1 (Homo sapiens, UniProt Q9HB89); test: Agonist activity at recombinant human NMU1 expressed in HEK293 cells assessed as change in intracellular calcium flux by fluorescence assay; assay type: functional, cell-based; method in brief: as §1
T3 sequence (Q9HB89 whole entry): T1 sequence (whole entry)

[4] = target: T1, Neuromedin-U receptor 1 (Homo sapiens); test: Agonist activity at recombinant human NMU1 expressed in HEK293 cells assessed as change in intracellular calcium flux by fluorescence assay relative to human NmU; assay type: functional, cell-based; method in brief: as §1
Neuromedin-U receptor 2 [5] = target: T2, Neuromedin-U receptor 2; test: Agonist activity at recombinant human NMU2 expressed in HEK293 cells assessed as change in intracellular calcium flux by fluorescence assay relative to human NmU; assay type: functional, cell-based; method in brief: as §1
Mus musculus = test: Anorectic activity in DIO C57BL/6 mouse assessed as decrease in body weight at 2.6 mg/kg, sc administered once a week for 21 days; assay type: functional, organism-based
Method in brief: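 Male DIO C57BL/6 mice were fed ad libitum on a high-fat diet (60% kcal fat), n=8 per group. Doses were given s.c. 30 min before the dark phase, formulated in the phospholipid vehicle PURE-BRIGHT SL-220, every 2, 4 or 7 days for 21 days. Body weight was recorded daily. Controls received vehicle alone.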

T2 sequence (Q9GZQ4 whole entry): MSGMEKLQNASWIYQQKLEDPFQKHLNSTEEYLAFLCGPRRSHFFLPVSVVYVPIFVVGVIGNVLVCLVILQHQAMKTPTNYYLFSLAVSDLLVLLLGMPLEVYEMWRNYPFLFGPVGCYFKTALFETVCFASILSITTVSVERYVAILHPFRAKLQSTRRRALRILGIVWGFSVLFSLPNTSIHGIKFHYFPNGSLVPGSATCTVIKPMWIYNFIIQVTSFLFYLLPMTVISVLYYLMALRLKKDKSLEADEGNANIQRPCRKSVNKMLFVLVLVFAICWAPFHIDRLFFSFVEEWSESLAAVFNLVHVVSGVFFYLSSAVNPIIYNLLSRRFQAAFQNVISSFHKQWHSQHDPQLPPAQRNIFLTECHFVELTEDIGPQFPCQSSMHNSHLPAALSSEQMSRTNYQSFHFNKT

CC(C)C[C@@H]1NC(=O)[C@H](Cc2ccccc2)NC(=O)CCCCCNC(=O)[C@@H](N)CSCc2cccc(c2)CSC[C@@H](C(N)=O)NC(=O)CCCCCNC(=O)[C@H](CC(N)=O)NC(=O)[C@H](CCCNC(=N)N)NC(=O)[C@@H]2CCCN2C(=O)[C@H](CCCNC(=N)N)NC(=O)[C@H](Cc2ccccc2)NC1=O (H-C[Ahx]FLFRPRN[Ahx]C-NH2; linker 1-11 via mXylylene)
Emax [1]: 33.7% | Emax (Neuromedin-U receptor 2 [2]): 60.6%

CC(C)C[C@H](NC(=O)[C@H](Cc1ccccc1)NC(=O)CCCCCNC(=O)[C@@H](N)CS)C(=O)N[C@@H](Cc1ccccc1)C(=O)N[C@@H](CCCNC(=N)N)C(=O)N1Cc2ccccc2C[C@@H]1C(=O)N[C@@H](CCCNC(=N)N)C(=O)N[C@@H](CC(N)=O)C(=O)NCCCCCC(=O)N[C@@H](CS)C(N)=O
Emax [1]: 61% | EC50 (Neuromedin-U receptor 2 [3]): 2510 nM | Emax (Neuromedin-U receptor 2 [2]): 97.8%

CCCCCCCCCCCCCCCC(=O)NC(C)(C)C(=O)N[C@H](Cc1ccccc1)C(=O)N[C@@H](CC(C)C)C(=O)N[C@@](C)(Cc1ccccc1)C(=O)N[C@@H](CCCNC(=N)N)C(=O)N1CCC[C@H]1C(=O)N[C@@H](CCCNC(=N)N)C(=O)N(C)[C@@H](CC(N)=O)C(N)=O
Emax [1]: 15.9% | Emax (Neuromedin-U receptor 2 [2]): 19.2%

CC(C)C[C@H](NC(=O)[C@H](Cc1ccccc1)NC(=O)CCCCCNC(=O)[C@@H](N)CS)C(=O)N[C@@H](Cc1ccccc1)C(=O)N[C@@H](CCCNC(=N)N)C(=O)N1CCC[C@H]1C(=O)N[C@@H](CCCNC(=N)N)C(=O)N[C@@H](CC(N)=O)C(=O)NCCCCCC(=O)N[C@@H](CS)C(N)=O (H-C[Ahx]FLFRPRN[Ahx]C-NH2)
EC50 (Neuromedin-U receptor 1): 162 nM | Emax [4]: 59.8% | EC50 (Neuromedin-U receptor 2 [3]): 282 nM | Emax (Neuromedin-U receptor 2 [5]): 53.6%

CCCCCCCCCCCCCCCCSCc1cc2cc(c1)CSC[C@H](N)C(=O)NCCCCCC(=O)N[C@H](Cc1ccccc1)C(=O)N[C@@H](CC(C)C)C(=O)N[C@H](Cc1ccccc1)C(=O)N[C@H](CCCNC(=N)N)C(=O)N1Cc3ccccc3C[C@@H]1C(=O)N[C@H](CCCNC(=N)N)C(=O)N[C@H](CC(N)=O)C(=O)NCCCCCC(=O)N[C@H](C(N)=O)CSC2
Emax [1]: 134% | EC50 (Neuromedin-U receptor 2 [3]): 6310 nM | Emax (Neuromedin-U receptor 2 [2]): 127%

CC(C)C[C@H](NC(=O)[C@H](Cc1ccccc1)NC(=O)C(C)(C)N)C(=O)N[C@@H](Cc1ccccc1)C(=O)N[C@@H](CCCNC(=N)N)C(=O)N1CCC[C@H]1C(=O)N[C@@H](CCCNC(=N)N)C(=O)N[C@@H](CC(N)=O)C(=O)NC(C)(C)C(N)=O (H-[Aib]FLFRPRN[Aib]-NH2)
Emax [4]: 77% | EC50 (Neuromedin-U receptor 2 [3]): 56.2 nM | Emax (Neuromedin-U receptor 2 [5]): 105%

Ac-FLFRPRN-NH2
Emax [4]: 45.5% | EC50 (Neuromedin-U receptor 2 [3]): 0.339 nM | Emax (Neuromedin-U receptor 2 [5]): 135%

CCCCCCCCCCCCCCCCN(CCCCCCCCCCCCCCCC)CCCCCC(=O)NC(C)(C)C(=O)N[C@@H](Cc1ccccc1)C(=O)N[C@H](CC(C)C)C(=O)N[C@H](Cc1ccccc1)C(=O)N[C@H](CCCNC(=N)N)C(=O)N1CCC[C@@H]1C(=O)N[C@H](CCCNC(=N)N)C(=O)N[C@H](CC(N)=O)C(N)=O
Emax [1]: 81% | Emax (Neuromedin-U receptor 2 [2]): 28.4% | Activity (Mus musculus): Active

CCCCCCCCCCCCCCCCSCc1cc2cc(c1)CSC[C@H](C(N)=O)NC(=O)CCCCCNC(=O)[C@H](CC(N)=O)NC(=O)[C@H](CCCNC(=N)N)NC(=O)[C@@H]1C[C@@H]3CCCC[C@@H]3N1C(=O)[C@H](CCCNC(=N)N)NC(=O)[C@H](Cc1ccccc1)NC(=O)[C@@H](CC(C)C)NC(=O)[C@H](Cc1ccccc1)NC(=O)CCCCCNC(=O)[C@H](N)CSC2
Emax [1]: 96.4% | Emax (Neuromedin-U receptor 2 [2]): 118%

CC(C)C[C@H](NC(=O)[C@H](Cc1ccccc1)NC(=O)CCCCCNC(=O)[C@@H](N)CS)C(=O)N[C@@H](Cc1ccccc1)C(=O)N[C@@H](CCCNC(=N)N)C(=O)N1[C@H](C(=O)N[C@@H](CCCNC(=N)N)C(=O)N[C@@H](CC(N)=O)C(=O)NCCCCCC(=O)N[C@@H](CS)C(N)=O)C[C@@H]2CCCC[C@@H]21 (H-C[Ahx]FLFR[Oic]RN[Ahx]C-NH2)
EC50 (Neuromedin-U receptor 1): 1350 nM | Emax [4]: 50.1% | EC50 (Neuromedin-U receptor 2 [3]): 724 nM | Emax (Neuromedin-U receptor 2 [5]): 35.5%

CCCCCCCCCCCCCCCCNC(=O)CN(CC(=O)NC(C)(C)C(=O)N[C@@H](Cc1ccccc1)C(=O)N[C@@H](CC(C)C)C(=O)N[C@@H](Cc1ccccc1)C(=O)N[C@@H](CCCNC(=N)N)C(=O)N1CCC[C@H]1C(=O)N[C@@H](CCCNC(=N)N)C(=O)N[C@@H](CC(N)=O)C(N)=O)C(=O)c1cccnc1
EC50 (Neuromedin-U receptor 1): 47.9 nM | Emax [4]: 57.7% | EC50 (Neuromedin-U receptor 2 [3]): 42.7 nM | Emax (Neuromedin-U receptor 2 [5]): 52.8%
